Activity calls are given as the source filed them.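 The calls were made as follows: active = growth reading drops at least 35% at both 405 and 600 nm in duplicate, reached below 10 µM; inactive = the rest, including effects in the opposite direction.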

Tested on in one assay: not listed separately
Nature of the assay: mexAB-OprM mutant growth inhibition with EDDHA – PAK mexAB-OprM pump mutant, OD600, dry powder, dose response (AID 624105). Conditions: P. aeruginosa PAK mexAB-oprM +EDDHA growth, OD600, 28 h; at 100 µM (top of the series). The procedure, abridged: (§1)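 Material: Pseudomonas aeruginosa PAK strain lacking the mexAB-oprM efflux pump; times: 28 h exposure, 30 °C; compound: 15 nM to 100 µM final; medium: succinate M9, pH 7.0, with 2 µM EDDHA iron chelator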
With `COCCOCCC(C#N)c1ccc(Cl)cc1` (centres undefined), the growth change, negative = inhibition is -6.59% (inactive).
Regarding `CN(C)CCCC(C#N)c1ccc(Cl)cc1` (centres undefined), the growth change, negative = inhibition is -3.26% (inactive).
Still for that read-out and setting: next, `N#CC(c1ccc(C(F)(F)F)c(Cl)n1)c1ccccc1OC(F)(F)F` (centres undefined): -14.9% (inactive); `Clc1ccc(C(c2cccc(Cl)n2)c2nn[nH]n2)cc1` (centres undefined): 11.1% (inactive); `CCCCC(C#N)c1ccccn1` (centres undefined): -13.4% (inactive).

A further assay deals with P. aeruginosa PAK mexAB-oprM +EDDHA growth, OD600, 28 h. Described as above.
Details: not given
The procedure, abridged: as §1
For `COCCC(C#N)c1ccc(F)cc1` (centres undefined), the AC35 is 95.8 µM.
Still for that read-out and setting: under `CCCCC(C#N)c1ccc(F)cn1` (centres undefined) stands 51.7 µM; under `N#CC(c1ccc(Cl)cc1)N1CCCC1` (centres undefined), > 100 µM (inactive).
Still for that read-out and setting: under `N#CC(c1cccc(Cl)n1)c1ccc(Cl)cc1F` (centres undefined) stands 7.15 µM; under `N#CC(c1ccc(Cl)cc1)c1cccc(Cl)n1` (centres undefined), 8.36 µM; under `N#CC(c1ccc(F)cc1)c1cccc(Cl)n1` (centres undefined), 11.5 µM.
Still for that read-out and setting: under `N#CC(c1cccc(C(F)(F)F)n1)c1ccc(Cl)cc1F` (centres undefined) stands 8.69 µM; under `N#Cc1cccc(C(C#N)c2ccc(F)cc2)n1` (centres undefined), 54.9 µM; under `N#CC(c1ccc(Cl)cc1)c1ccccn1` (centres undefined), 31 µM.
For the compound `COCCOCCC(C#N)c1ccc(F)cc1` (centres undefined), the AC35 is 51.9 µM.
Same read-out and setting: under `CN(C)CCCC(C#N)c1ccc(F)cc1` (centres undefined) stands 49.5 µM; under `N#CC(c1ccc(Cl)cc1)c1ncccc1Cl` (centres undefined), 6.05 µM.
Still for that read-out and setting: under `N#CC(c1ccc(F)cc1)c1cccc(C(F)(F)F)n1` (centres undefined) stands 6.72 µM.
Still for that read-out and setting: next, `N#CC(c1ccc(Cl)cc1)c1cccc(C(F)(F)F)n1` (centres undefined): 12 µM.

The values are drawn from PubChem BioAssay AID624105 (Broad Institute, 2012).
